Measured values: ChEMBL document CHEMBL4406810, “Modifications on the Amino-3,5-dicyanopyridine Core To Obtain Multifaceted Adenosine Receptor Ligands with Antineuropathic Activity” (J Med Chem, 2019)
Activity calls are given as the source filed them.

How the values were obtained:
[1] = system: CHO; assay: Effect on cAMP level in wild-type CHO cells at 0.001 to 1 uM by alphascreen assay; assay type: functional, cell-based; conditions: Cricetulus griseus
Method in brief: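 Compounds at 1 nM to 1 µM final concentrations. cAMP quantified with AlphaScreen kit. Four independent experiments, each in triplicate.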

[2] = target: T1, Adenosine receptor A2a (Homo sapiens, UniProt P29274); assay: Displacement of [3H]ZM241385 from human A2AR expressed in CHO cell membranes measured after 60 mins by scintillation counting method
Method in brief: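 Nonspecific binding defined with 1 µM ZM241385. Filtered on GF/B, scintillation counted. Ki by Cheng–Prusoff. Percent inhibition at 1 µM. Four experiments in triplicate.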

[3] = target: T2, Adenosine receptor A1 (Homo sapiens, UniProt P30542); assay: Inverse agonist activity at human A1AR expressed in CHO cells assessed as increase in forskolin-stimulated cAMP production by alphascreen assay; assay type: functional, cell-based
T2 sequence (P30542 whole entry): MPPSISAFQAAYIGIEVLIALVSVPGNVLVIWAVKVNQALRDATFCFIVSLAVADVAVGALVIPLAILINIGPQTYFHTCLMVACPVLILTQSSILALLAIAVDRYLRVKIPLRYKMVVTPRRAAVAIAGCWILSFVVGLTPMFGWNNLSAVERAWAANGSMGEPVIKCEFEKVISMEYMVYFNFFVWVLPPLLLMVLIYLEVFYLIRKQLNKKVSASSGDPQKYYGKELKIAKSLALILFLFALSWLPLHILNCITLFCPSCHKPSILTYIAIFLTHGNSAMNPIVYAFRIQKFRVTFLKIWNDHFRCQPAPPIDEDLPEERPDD
Method in brief: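 Compounds at 1 nM to 1 µM. cAMP rise measured by AlphaScreen. EC50 from sigmoid fit. Four independent experiments in triplicate.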

[4] = target: T3, Adenosine receptor A2b (Homo sapiens, UniProt P29275); assay: Agonist activity at human A2B expressed in CHO cells assessed as stimulation of cAMP production by alphascreen assay; assay type: functional, cell-based
T3 sequence (P29275 whole entry): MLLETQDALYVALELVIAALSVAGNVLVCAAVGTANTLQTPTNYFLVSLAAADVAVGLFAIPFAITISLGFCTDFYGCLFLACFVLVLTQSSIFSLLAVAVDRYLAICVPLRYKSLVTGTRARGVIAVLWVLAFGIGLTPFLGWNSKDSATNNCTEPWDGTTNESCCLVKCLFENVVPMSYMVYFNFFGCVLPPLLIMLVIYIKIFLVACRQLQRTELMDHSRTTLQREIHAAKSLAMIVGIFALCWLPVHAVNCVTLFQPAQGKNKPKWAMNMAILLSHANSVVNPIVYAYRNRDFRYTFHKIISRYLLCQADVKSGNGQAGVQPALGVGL
Method in brief: (§1)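 Compounds tested alone at final 1 nM to 1 µM. cAMP measured by AlphaScreen. Efficacy taken at 1 µM relative to NECA 1 µM (=100%). Four independent experiments in triplicate.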

[5] = system: Mus musculus; assay: Antinociceptive activity in CD-1 albino mouse model of oxaliplatin-induced neuropathic pain assessed as increase in licking latency at 0.3 mg/kg, po treated on day 15 post oxaliplatin treatment and measured at 15 to 60 mins post dose in presence of nonspecific nAChR antagonist mecamylamine by cold plate test; assay type: functional, organism-based
Method in brief: (§2)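 Oxaliplatin neuropathy in male CD-1 mice (2.4 mg/kg i.p., 10 injections, days 1-14). Day 15: mecamylamine 2 mg/kg i.p. or methyllycaconitine 6 mg/kg i.p. given 15 min before the oral dose. Cold plate (4 °C) licking/lifting latency with 60 s cut-off, measured over time after dosing. 10 mice/group, two sets.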

[6] = target: T3, Adenosine receptor A2b; assay: Antagonist activity at human A2BR expressed in CHO cells assessed as inhibition of NECA-stimulated cAMP production by alphascreen assay; assay type: functional, cell-based
Method in brief: (§3)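 Compounds added at 1 nM to 1 µM final, with percent inhibition read at 1 µM. AlphaScreen cAMP read-out. IC50 by sigmoid non-linear regression. Four independent experiments in triplicate.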

[7] = target: T1, Adenosine receptor A2a; assay: Antagonist activity at human A2AR expressed in CHO cells assessed as inhibition of CGS21680-stimulated cAMP production by alphascreen assay; assay type: functional, cell-based
[8] = target: T4, Adenosine receptor A1 (Homo sapiens) (UniProt P30542); assay: Inverse agonist activity at human A1AR expressed in CHO cells assessed as increase in forskolin-stimulated cAMP production by alphascreen assay relative to DPCPX; assay type: functional, cell-based
T4 sequence (whole entry): T2 sequence (P30542 whole entry)
Method in brief: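 Compounds at 1 nM to 1 µM. cAMP rise measured by AlphaScreen. EC50 from sigmoid fit. […] Four independent experiments in triplicate.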

[9] = target: T5, Adenosine receptor A3 (Homo sapiens) (UniProt P0DMS8); assay: Displacement of [125I]ABMECA from human A3R expressed in CHO cell membranes at 1 uM measured after 120 mins by scintillation counting method relative to control
T5 sequence (whole entry): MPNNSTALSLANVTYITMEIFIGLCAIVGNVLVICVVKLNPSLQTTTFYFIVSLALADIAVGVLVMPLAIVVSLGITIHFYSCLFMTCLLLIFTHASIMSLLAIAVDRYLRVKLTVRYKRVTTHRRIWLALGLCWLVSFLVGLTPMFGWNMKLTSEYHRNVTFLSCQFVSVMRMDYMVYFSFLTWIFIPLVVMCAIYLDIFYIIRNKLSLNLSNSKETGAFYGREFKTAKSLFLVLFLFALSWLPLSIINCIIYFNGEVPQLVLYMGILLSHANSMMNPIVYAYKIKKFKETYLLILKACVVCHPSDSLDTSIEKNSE
Method in brief: (§4)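 Nonspecific binding with 1 µM AB-MECA. GF/B filtration and counting. Ki via Cheng–Prusoff. Percent inhibition at 1 µM. Four experiments in triplicate.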

[10] = target: T2, Adenosine receptor A1; assay: Displacement of [3H]DPCPX from human A1AR expressed in CHO cell membranes measured after 90 mins by scintillation counting method
Method in brief: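 Nonspecific binding with 1 µM DPCPX. GF/B filtration and scintillation counting. Ki by Cheng–Prusoff. Inhibition % at 1 µM. Four experiments in triplicate.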

[11] = system: Mus musculus; assay: Antinociceptive activity in CD-1 albino mouse model of oxaliplatin-induced neuropathic pain assessed as increase in licking latency at 0.01 to 0.3 mg/kg, po treated on day 15 post oxaliplatin treatment and measured at 15 to 45 mins post dose by cold plate test; assay type: functional, organism-based
Method in brief: (§5)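 Male CD-1 mice (22–25 g) given oxaliplatin 2.4 mg/kg i.p. in 5% glucose on days 1-2, 5-9 and 12-14. On day 15, single oral dose (test compounds in 1% CMC). Cold plate at 4 °C, latency to paw licking or lifting, 60 s cut-off, read 15–60 min post dose. 10 mice/group in two sets. ANOVA with Bonferroni.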

[12] = system: Mus musculus; assay: Antinociceptive activity in CD-1 albino mouse model of oxaliplatin-induced neuropathic pain assessed as increase in licking latency at 0.3 mg/kg, po treated on day 15 post oxaliplatin treatment and measured at 15 to 60 mins post dose in presence of alpha7 nAChR antagonist methyllycaconitine by cold plate test; assay type: functional, organism-based; method in brief: as §2
[13] = target: T6, Adenosine receptor A2b (Homo sapiens) (UniProt P29275); assay: Agonist activity at human A2B expressed in CHO cells assessed as stimulation of cAMP production at 1 uM by alphascreen assay relative to NECA; assay type: functional, cell-based; method in brief: as §1
T6 sequence (whole entry): T3 sequence (P29275 whole entry)

[14] = target: T7, Adenosine receptor A3 (Homo sapiens, UniProt P0DMS8); assay: Displacement of [125I]ABMECA from human A3R expressed in CHO cell membranes measured after 120 mins by scintillation counting method; method in brief: as §4
T7 sequence (P0DMS8 whole entry): T5 sequence (whole entry)

[15] = system: Mus musculus; assay: Antinociceptive activity in CD-1 albino mouse model of oxaliplatin-induced neuropathic pain assessed as increase in licking latency at 1 mg/kg, po treated on day 15 post oxaliplatin treatment and measured at 15 to 60 mins post dose by cold plate test; assay type: functional, organism-based; method in brief: as §5
[16] = system: Mus musculus; assay: Antinociceptive activity in CD-1 albino mouse model of oxaliplatin-induced neuropathic pain assessed as increase in licking latency at 0.3 mg/kg, po treated on day 15 post oxaliplatin treatment and measured at 15 to 60 mins post dose by cold plate test; assay type: functional, organism-based; method in brief: as §5
[17] = Half life in human plasma at 1 uM by LC-MS/MS analysis; assay type: ADME, cell-free
Method in brief: (§6)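 Analyte spiked at 1 µM into human plasma or heparinized Sprague-Dawley male rat plasma (or PBS). Incubated at 37°C for 0, 30, 60, 120 min in triplicate. Internal standard added, centrifuged, dried, reconstituted. Quantified by LC-MS/MS (ESI negative, MRM) against a 0–1 µM calibration. Half-life from concentration-time profile.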

[18] = target: T6, Adenosine receptor A2b (Homo sapiens); assay: Antagonist activity at human A2BR expressed in CHO cells assessed as inhibition of NECA-stimulated cAMP production at 1 uM by alphascreen assay relative to control; assay type: functional, cell-based; method in brief: as §3
[19] = Half life in Sprague-Dawley rat plasma at 1 uM by LC-MS/MS analysis; assay type: ADME, cell-free; method in brief: as §6
[20] = system: Mus musculus; assay: Antinociceptive activity in CD-1 albino mouse model of oxaliplatin-induced neuropathic pain assessed as increase in licking latency at 0.1 to 0.3 mg/kg, po treated on day 15 post oxaliplatin treatment and measured at 15 to 45 mins post dose by cold plate test; assay type: functional, organism-based; method in brief: as §5
[21] = system: Mus musculus; assay: Antinociceptive activity in CD-1 albino mouse model of oxaliplatin-induced neuropathic pain assessed as increase in licking latency at 0.1 to 0.3 mg/kg, po treated on day 15 post oxaliplatin treatment and measured at 30 to 60 mins post dose by cold plate test; assay type: functional, organism-based; method in brief: as §5
[22] = system: Mus musculus; assay: Antinociceptive activity in CD-1 albino mouse model of oxaliplatin-induced neuropathic pain assessed as increase in licking latency at 10 mg/kg, po treated on day 15 post oxaliplatin treatment and measured at 15 to 60 mins post dose in presence of nonspecific nAChR antagonist mecamylamine by cold plate test; assay type: functional, organism-based; method in brief: as §2
[23] = system: Mus musculus; assay: Antinociceptive activity in CD-1 albino mouse model of oxaliplatin-induced neuropathic pain assessed as increase in licking latency at 10 mg/kg, po treated on day 15 post oxaliplatin treatment and measured at 15 to 60 mins post dose by cold plate test; assay type: functional, organism-based; method in brief: as §5

T1 sequence (P29274 whole entry): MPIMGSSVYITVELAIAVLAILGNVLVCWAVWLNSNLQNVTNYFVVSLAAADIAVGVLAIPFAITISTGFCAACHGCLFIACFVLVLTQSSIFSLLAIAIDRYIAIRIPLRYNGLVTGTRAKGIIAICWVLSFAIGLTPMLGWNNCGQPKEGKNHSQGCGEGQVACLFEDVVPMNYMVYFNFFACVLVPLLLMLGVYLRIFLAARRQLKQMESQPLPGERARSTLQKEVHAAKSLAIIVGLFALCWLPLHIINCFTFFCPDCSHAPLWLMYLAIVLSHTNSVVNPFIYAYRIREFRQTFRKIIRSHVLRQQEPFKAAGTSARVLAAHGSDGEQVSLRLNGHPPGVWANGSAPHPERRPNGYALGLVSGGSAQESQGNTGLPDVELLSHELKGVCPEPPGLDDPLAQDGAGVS

Structure (SMILES)	Ki [2] [nM]	EC50 [3] [nM]	EC50 [4] [nM]	IC50 [6] [nM]	IC50 [7] [nM]	Emax [8] [%]	inhibition [9] [%]	Ki [10] [nM]	Efficacy [13] [%]	Ki [14] [nM]	inhibition [18] [%]	Activity [1]	Activity [5]	Activity [12]	other results
N#Cc1c(N)nc(SCc2cccc(C(=O)O)c2)c(C#N)c1-c1ccco1	581	8.92	> 1000	–	–	45	–	4.12	1	611	12	inactive	–	–	Activity [21]: Active
Cn1c(=O)c2c(ncn2C)n(C)c1=O	–	–	–	–	–	–	–	–	–	–	–	–	–	–	Activity [22]: inactive; Activity [23]: Active

More lines, in order of falling Ki [2], values ahead:

Ki [2] [nM]	EC50 [3] [nM]	EC50 [4] [nM]	IC50 [6] [nM]	IC50 [7] [nM]	Emax [8] [%]	inhibition [9] [%]	Ki [10] [nM]	Efficacy [13] [%]	Ki [14] [nM]	inhibition [18] [%]	Structure (SMILES)	Activity [1]	Activity [5]	Activity [12]	other results
68	1.43	> 1000	–	313	35	26	7.22	7	–	25	COC(=O)c1cccc(CSc2nc(N)c(C#N)c(-c3ccco3)c2C#N)c1	inactive	inactive	inactive	half-life at 1 µM [17]: ≥ 4 h; half-life at 1 µM [19]: ≥ 4 h; Activity [20]: Active
67	2.84	> 1000	13	58	31	–	1.32	6	326	–	N#Cc1c(N)nc(SCc2cccc(C(N)=O)c2)c(C#N)c1-c1ccco1	inactive	–	–	Activity [15]: Active; Activity [16]: inactive
31	4.97	> 1000	152	22	98	25	0.98	4	–	–	N#Cc1c(N)nc(SCc2cccc(CO)c2)c(C#N)c1-c1ccco1	inactive	inactive	inactive	Activity [11]: Active
